# Results: ChEMBL document CHEMBL4513216, “Probing the Open Global Health Chemical Diversity Library for Multistage-Active Starting Points for Next-Generation Antimalarials” (ACS Infect Dis, 2020)
# Assay: Toxicity liver stage against HepG2, at 10uM
# Assay type: cell-based
# Set-up: test concentration 10 uM, cell line HepG2-A16-CD81EGFP
# Conditions: human, HepG2-A16-CD81EGFP cells; read-out: INHIBITION
# Method in brief: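 Uninfected HepG2-A16-CD81EGFP cells, 3 × 10^3 per well, 1536-well, plated on prespotted compound at 10 μM final, parasite-free screening media added to match infected plates; puromycin 10 μM positive, DMSO 0.5% negative; run in parallel with 48 h PbLuc assay at 37 °C, 5% CO2; viability by CellTiter-Glo luminescence, normalized to controls.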
row,Compound,cytotoxicity at 10 µM [%]
1,C/C(NC(=O)c1cccs1)=C1\C(=O)C[C@@H]2[C@H]1C2(C)C,-1.18
2,CC(C)(C)n1ncc2c(=O)n(CC(=O)NCCc3ccccc3)cnc21,-11.3
3,Cc1cc(NCCc2nc(C)cs2)nc(-c2cccnc2)n1,1.02
4,COc1ccccc1CN1C[C@@H](F)[C@@H](OCc2nc3cnccc3[nH]2)C1,-6.66
5,CCN(CC)CC[C@H]1CN(C(=O)C(C)(C)C)CC[C@H]1CC(=O)O,0.0915
6,O=C(c1cn(Cc2ccccc2)c2ncccc12)N1CCCCC1,1.2
7,COc1c(C(=O)N2CCNC(=O)C2)cnc2c1c(C)nn2C,6.26
8,CC(=O)N1CCN(c2cc(N3CCOCC3)cnn2)CC1,-7.09
9,O=C(Cc1cccs1)N1CC[C@H]2[C@H]1CCN2Cc1cccnc1,2.41
10,CC(=O)N1CCC2(C=C(C(=O)NC3CC3)c3ccccc32)CC1,4.59
11,O=C(c1ccc2c(c1)OCO2)N1C[C@H](OCC2CC2)[C@H]2COC[C@H]21,-166
12,CNC(=O)c1cc2c(nc1NCC(C)C)CCN(S(C)(=O)=O)CC2,-161
13,Cc1occc1C(=O)N1CCC2(CCN(Cc3nccs3)CC2)C1,-5.33
14,CS(=O)(=O)N1CCN(C(=O)Cn2ccc3c(Cl)cccc32)CC1,20.6
15,O=C(O)c1nnn(Cc2cccc(C(F)(F)F)c2)c1-c1cccnc1,6.46
16,CS(=O)(=O)N1CCCC12CCCN(S(=O)(=O)c1ccc(F)cc1)C2 (stereo not given),0.442
17,CN(C)c1nc2n(c(=O)n1)CCN2C(=O)Nc1ccc(Cl)cc1,6.36
18,COc1ccc(CNc2nc(C3CC3)nc3c(C)nn(C)c23)cc1,5.4
19,Cc1cc(-c2ccc(=O)n(C3CCN(S(=O)(=O)N(C)C)CC3)n2)c(C)o1,6.54
20,Cc1n[nH]cc1C(=O)N1CCCC1c1cc[nH]n1 (stereo not given),-23.1
21,Cc1cc2n(n1)[C@@H](C(F)(F)F)C[C@@H](C1CCN(C(=O)C(C)C)CC1)N2,-30
22,CC(NC(=O)N1CCC2(C1)OCCO2)c1ccc(F)cc1Cl (stereo not given),-5.16

row,Compound,cytotoxicity at 10 µM [%]
1,CCc1nnc2n1CC(CNCc1nc(-c3ccsc3)no1)CC2 (stereo not given),-5.34
2,COc1cccc(S(=O)(=O)NC(=O)C2CC(c3ccccc3)=NO2)c1 (stereo not given),3.73
3,Cc1cc(Cn2cncc(Br)c2=O)on1,15.2
4,CC(C)(C)OC(=O)N1CCC(NCc2cnn(C(C)(C)C)c2)CC1,4.85
5,COC(=O)c1cc(NC(=O)CCc2cscn2)ccc1C,-0.172
6,Cc1nc(NC2CCN(C(=O)C3CC3)CC2)c2cnn(C)c2n1,-2.13
7,Cc1noc(C)c1S(=O)(=O)N1CCC(n2cccn2)CC1,2.63
8,Cc1cc(COc2ccc(OC3CCCCNC3=O)cc2)on1 (stereo not given),13.4
9,CN(Cc1nc(C(F)(F)F)cs1)C(=O)CCc1ccccn1,23.5
10,O=C(CNC(=O)c1ccoc1)NC(c1ccc(F)cc1)C(F)(F)F (stereo not given),-2.51
11,Cc1cc(CN(C2CC2)C(C)C(C)C)no1 (stereo not given),0.519
12,COc1cc(C)ccc1OCCC(=O)N1CCC(C(N)=O)C1 (stereo not given),6.31
13,c1ccc(CCN2CCc3c(ncn3C3CC3)C2)nc1,-1.43
14,CN(C)C1CCCN(C(=O)NCCNC(=O)C2CCCCC2)C1 (stereo not given),-1.69
15,CC(C)CC(C)NCc1cccnc1N1CCOCC1 (stereo not given),-4.22
16,COc1cc2c(cc1CNC(=O)Cc1ccc(C)nc1)OC(C)C2 (stereo not given),-6.47
17,CCN(CC(=O)Nc1cc(Cl)ccc1C)C(=O)c1cnccn1,-0.12
18,CC(Nc1cccc2c1OCCO2)C(=O)Nc1ccc(S(N)(=O)=O)cc1 (stereo not given),-3.93
19,Cc1ncc(CN(C)C(=O)c2ccc(N3CCOCC3)c(F)c2)s1,5.66
20,CS(=O)(=O)NC(=O)c1cc(Cl)c2c(c1)OCCCO2,-4.94
21,CCN(CC)C(C)CNC(=O)c1cccnc1Oc1cccnc1 (stereo not given),-2.09
22,Cc1nc(C)n(CC2CCCCN2CCCS(N)(=O)=O)n1 (stereo not given),-3.73

row,Compound,cytotoxicity at 10 µM [%]
1,CC(=O)c1cccc(OCCCC(=O)N(C)CC(N)=O)c1,17.3
2,CCCn1nnnc1CN1Cc2ccccc2CC1c1nnc(C)o1 (stereo not given),9.52
3,Cn1c(C(=O)N(CC(N)=O)C2CCCC2)cc(Cl)c1Cl,9.31
4,Cc1cnc(C(=O)N2CCN(Cc3csc(C)n3)CC2)cn1,-132
5,Cc1nc2cc(O)nn2c(C)c1CCC(=O)N(C)Cc1ccccc1,-141
6,COCCn1ccc(NC(=O)Nc2ccccn2)n1,3.18
7,NC(=O)CN(C(=O)c1c[nH]c2ncccc12)C1CCCC1,0.441
8,CC(O)CN(C)C(=O)Nc1ccn(-c2cccc(C(F)(F)F)c2)n1 (stereo not given),4.85
9,CNC(=O)NC(=O)C(C)N1CCCc2cc(OC)ccc2C1 (stereo not given),9.77
10,O=C(NCCn1ccnc1)c1cccc(Br)c1,9.3
11,CS(=O)(=O)NC1CCN(C(=O)COCc2ccccc2)CC1,-8.61
12,COc1cccc(-c2csc(Cn3ccc(=O)[nH]c3=O)n2)c1,3.57
13,CCc1nn(C)c(CC)c1CNC(=O)Nc1cccc2c1CCN2C,-1.57
14,CCc1cc(N2CCC(NCc3ccc(C)o3)CC2)ncn1,2.84
15,COCC(=O)NCCc1ccc(I)s1,11.3
16,CCCC(=O)NCc1cc(Br)c(OC)c(OC)c1,1.11
17,CN(C)C(=O)n1c(C(=O)NC(C)(C)CO)cc2c1c1ccccc1n2C,-76.2
18,CCN1CCN(C(=O)c2cc(-c3cccn3C)n[nH]2)[C@H]2CS(=O)(=O)C[C@H]21,-12.5
19,CCOC(=O)CC1(Nc2nc(C)nc3c2cnn3C)CCCCC1,5.03
20,CCn1ncnc1C(C)Nc1cc(C)c2ccc(SC)cc2n1 (stereo not given),-0.995
21,COc1nccnc1N1CCN(Cc2cccc(F)c2)C(=O)C1,3.77
22,CCc1n[nH]c(C(=O)NCCn2ccnc2C)c1C,-9.29

row,Compound,cytotoxicity at 10 µM [%]
1,COc1cccc(CN2CCN(c3cccc(C(C)C)n3)CC2)c1F,4.25
2,COc1ccc(-c2n[nH]cc2CN(C)Cc2ccoc2)c(F)c1,-0.174
3,CN(C)S(=O)(=O)N1CC[C@]2(O)CCN(CCCc3cccnc3)C[C@@H]2C1,-6.55
4,CC(C)C(=O)NCC(=O)N1CCC2(CC1)c1ccccc1[C@@H](N)[C@@H]2O,0.174
5,CSCC[C@H](NC(C)=O)c1nc(CC(C)C)n[nH]1,6.05
6,CC(=O)c1cc(CC(=O)NCc2ccsc2)cs1,2.29
7,Cn1ccnc1CCC1CCCCN1Cc1cnc(N2CCCC2)nc1 (stereo not given),1.43
8,CCc1nc(N)sc1C(=O)N1CCCC(COc2cccc(C)c2)C1 (stereo not given),-140
9,CC(C)=CCN1CCN(CCCOc2ccccc2)[C@H]2CS(=O)(=O)C[C@H]21,-8.34
10,Cc1nc2c(c(NCC(c3ccccc3C)N(C)C)n1)CCNC2 (stereo not given),19.2
11,CC(C)Cc1noc(-c2ccc(NCc3noc(C(C)C)n3)nc2)n1,0.178
12,Cn1cc2ncn([C@H]3CCN(Cc4ccccc4)C3)c(=O)c2n1,2.89
13,CNc1ncc(C(=O)N2CCC(CCc3ccccc3)CC2)cn1,13.1
14,COc1ccc(N2CCC(N3CCOC(C(F)(F)F)C3)CC2)cc1 (stereo not given),-20.5
15,COc1ccc(Cn2c(Cc3c(C)n[nH]c3C)n[nH]c2=O)cc1,-142
16,CCC(C)(C)c1cc(-c2c(C)nn(CCO)c2C)c(C#N)c(N)n1,3.31
17,Cc1n[nH]c(C)c1CNC(=O)c1cn(CCC2CCCCN2)nn1 (stereo not given),1.61
18,O=C(CC1CCc2ccccc21)NCCSc1cnn[nH]1 (stereo not given),0.878
19,CC1CN(C)CCN1C(=O)c1ccn(-c2ccccc2Cl)n1 (stereo not given),-6.33
20,CN(Cc1ccccc1)C(=O)CN1CCCC(Cn2cncn2)C1 (stereo not given),-11.8
21,Cc1ccc(-c2cc(CNC(=O)N3CCC(O)CC3)on2)cc1,-4.62
22,CCS(=O)(=O)c1ccccc1N1CCC(NC(=O)C(C)C)CC1,-3.87

row,Compound,cytotoxicity at 10 µM [%]
1,CC(C)(C)c1cc(C(=O)NCCN2CCCS2(=O)=O)[nH]n1,-8.16
2,CNc1nc(CNC(=O)Nc2cccc(C)c2Cl)cs1,-9.04
3,CCc1nnsc1C(=O)N1CCCC1c1c(C)nn(C)c1OC (stereo not given),-1.67
4,Cn1ccc(C(=O)NCc2ccccc2CN2CCCCC2)cc1=O,-2.51
5,CCn1cc(NC(=O)NCc2ccc3c(c2)OCO3)cn1,-1.1
6,Cc1cc(C(=O)NCC(C)N2CCc3ccccc32)on1 (stereo not given),-22.8
7,Cc1nc(C2CCCN(C(=O)c3cnn(C4CCCCC4)c3)C2)no1 (stereo not given),-6.37
8,CCOC(C)C(=O)NCc1ccc(N(C)C)cc1 (stereo not given),-13.3
9,COc1ccccc1CC1CCCN(CC(=O)NC2CC2)C1 (stereo not given),6.75
10,O=c1n(CCSCc2ccccc2Cl)nc2ccccn12,-7.68
11,O=C(NCc1ccc(Br)cc1)NCC1CCOC1 (stereo not given),-4.51
12,c1cnc(Nc2cc(CCC3CCCNC3)ccn2)cn1 (stereo not given),-7.58
13,Cc1nc(-c2ccccc2)cc(C2CCNCC2)n1,3.78
14,CC(C)N1CC[C@@H]2OC[C@H](C(=O)Nc3cccnc3)C[C@@H]2C1,15.7
15,Cn1ccnc1CN1CCN2C[C@H](OCc3ccccc3)C[C@H]2C1,9.37
16,Cc1nc(CN2CCc3ncnc(-c4cccnc4)c3CC2)cs1,7.51
17,CN(C)C(=O)COC[C@@]12CCC[C@@H]1CN(C1CCCC1)C2,-13.2
18,COCC1CC2(CCN(C(=O)c3ccc(C)nc3)CC2)CO1 (stereo not given),-127
19,Cc1cccc(CN2CCc3ncnc(NC4CCC4)c3CC2)n1,-152
20,CC(C)NC(=O)c1ccc2c(c1)C1(CCN(C(C)C)CC1)C(=O)N2,-7.47
21,CC(C)CN1CCC2(CC1)C(=O)Nc1ccc(C(=O)NC(C)C)cc12,-13.9
22,CNc1nc(C)c(C(=O)N2C[C@@H]3CC[C@H]2CN(c2cnccn2)C3)s1,13.6
